SMILES strings stand for the structures. The source made the active and inactive calls. No cut-off for these calls is given here.

Common to all, as to type: functional
For test [1], the species on record is Mus musculus. The experiment in a line: Geometric mean titer of mice receiving 5 ug compound along with vaccine was determined after 21 days. The method, boiled down:
(§1)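 ICR/Ha mice, groups of eight, were injected with an influenza hemagglutinin antigen vaccine plus adjuvant. Hemagglutination-inhibition antibody was assayed in sera taken 21 days post-injection. Titer is the reciprocal of the serum dilution, reported as the group geometric mean.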

The species entered for test [2] is Mus musculus. The experiment in a line: Mitogenic activity is evaluated in vitro against splenocyte culture from C58 mice; NA means no activity. The method, boiled down: (§2)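 Washed splenocytes from C58 mice were plated at 6 x 10^5 viable lymphocytes per well in RPMI 1640 with 10% fetal calf serum. Compound dilutions were added with Con A, E. coli LPS, or medium alone and incubated at 37 °C for 3-4 days. [3H]thymidine was then added, and cells were harvested 4 h later. Counts are geometric means of four replicate wells.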

The species entered for test [3] is Mus musculus. The test can be described thus: Geometric mean titer of mice receiving 50 ug compound along with vaccine was determined after 21 days. The method, boiled down:
as §1

For test [4], the species on record is Mus musculus. The test can be described thus: Mitogenic activity is evaluated in vitro against splenocyte culture from C58 mice; mitogenic. In outline: as §2

As to `CC1OC(SCCCc2ccc(C(F)(F)C(F)(F)c3ccccc3)cc2)C(O)C(O)C1O` (stereo unspecified), the Activity in the test listed under Mus musculus [1] came to 33.64.

With `CC(C)CCC[C@@H](C)[C@H]1CC[C@H]2[C@@H]3CC=C4C[C@@H](OCCCCCCS[C@@H]5O[C@@H](CO)[C@@H](O[C@@H]6O[C@@H](CO)[C@H](O)[C@H](O)[C@@H]6O)[C@H](O)[C@@H]5O)CC[C@]4(C)[C@H]3CC[C@]12C`, in the test filed under Mus musculus [2], the result was inactive. This molecule gave an Activity in the test filed under Mus musculus [3] of 40.

Regarding `CC(C)CCCC(C)C1CCC2C3CC=C4CC(OCCCCCCSC5OC(C)C(O)C(O)C5O)CCC4(C)C3CCC12C` (stereo unspecified), in the test filed under Mus musculus [2], the result was inactive. The Activity in the test listed under Mus musculus [1] is reported as 28.28.

As to `CC1OC(SCCC23C[C@H]4C[C@@H](C2)C[C@@H](C3)C4)C(O)C(O)C1O` (stereo partly specified), the Activity in the test listed under Mus musculus [1] came to 47.57.

With `CC(=O)N[C@H]1C(O)O[C@H](CO)[C@@H](O)[C@@H]1O[C@H](C)C(=O)N[C@@H](C)C(=O)N[C@H](CCC(=O)O)C(N)=O` (stereo partly specified) [MURAMYL DIPEPTIDE], the values for the Activity result in the test filed under Mus musculus [4] and in the test listed under Mus musculus [3] were “Mitogenic” and 40, respectively.

As to `CC(C)CCCC(C)C1CCC2C3CC=C4CC(OCCC#CCCSC5OC(C)C(O)C(O)C5O)CCC4(C)C3CCC12C` (stereo unspecified), the result in the test filed under Mus musculus [2] was inactive. The Activity in the test listed under Mus musculus [3] is reported as 33.64.

As for `CCCCCCCC/C=C\CCCCCCCCSC1OC(C)C(O)C(O)C1O` (stereo unspecified), the Activity in the test listed under Mus musculus [1] is on record as 61.69.

The values above are taken from ChEMBL document CHEMBL1121552, “Glycolipids as potential immunologic adjuvants” (1980).
